Results as given in ChEMBL document CHEMBL3045155, “Design, synthesis, and insecticidal activities of novel monohalovinylated pyrethroids” (2011).
In brackets after ≈: the same amount, converted by molar mass.

Key:
Assay type in all cases: functional
[1] = tested on: Culex pipiens pallens; assay: Insecticidal activity against Culex pipiens pallens (mosquito) fourth-instar larvae assessed as insect mortality measured 24 hr post compound exposure by dipping method; conditions: for LC50: Culex pipiens, 24 h
[2] = tested on: Culex pipiens pallens; assay: Potency index, ratio of LC50 for cypermethrin to LC50 for test compound against Culex pipiens pallens (mosquito) fourth-instar larvae assessed as insect mortality measured 24 hr post compound exposure by dipping method
[3] = tested on: Mythimna separata; assay: Insecticidal activity against Mythimna separata (Oriental armyworm) grown on compound pre-treated corn leaves assessed as insect mortality measured 48 hr post compound exposure
How it was run: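 Leaves on filter paper in Petri dishes dipped 5 s in test solutions (acetone, diluted with water) and air-dried, then infested with 10 third-instar larvae; concentrations 500.0 down to 0.25 mg L-1; triplicate per concentration; 26 ± 1 °C, 70 ± 10% RH; percentage mortality at 48 h.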

Work on `CC1(C)C(C=C(Cl)Cl)C1C(=O)OC(C#N)c1cccc(Oc2ccccc2)c1` (stereo not drawn) [ALPHA-CYPERMETHRIN] yielded an LC95 [1] of 0.0286 µg/mL (≈ 0.0687 µM), an LC50 [1] of 0.0106 µg/mL (≈ 0.0255 µM) and a RatioLC50 [2] of 100.
`CC1(C)[C@H](C(=O)O[C@H](C#N)c2cccc(Oc3ccccc3)c2)[C@@H]1C=C(Br)Br` [DELTAMETHRIN] showed an LC95 [1] of 0.0033 µg/mL (≈ 0.00653 µM), an LC50 [1] of 0.0012 µg/mL (≈ 0.00238 µM) and a RatioLC50 [2] of 883. For the same compound, the LC50 [3] was 0.149 µg/mL (≈ 0.294 µM).
In the case of `CC1(C)[C@H](/C=C/Cl)[C@H]1CC(=O)OCc1c(F)c(F)cc(F)c1F` (relative stereo), the LC95 [1] is reported as 0.358 µg/mL (≈ 1.02 µM), the LC50 [1] is reported as 0.249 µg/mL (≈ 0.71 µM) and the RatioLC50 [2] is reported as 4.3.
Compound `C=CCC1=C(C)C(COC(=O)C[C@H]2[C@@H](/C=C/Br)C2(C)C)CC1=O` (relative stereo) has an LC95 [1] of 0.7054 µg/mL (≈ 1.85 µM), an LC50 [1] of 0.44 µg/mL (≈ 1.15 µM) and a RatioLC50 [2] of 2.4.
